Test results from PubChem BioAssay.
Calls of active or inactive are those of the source.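 The calls were made as follows, unless noted: active = potentiation averaged over duplicate wells exceeding buffer-only control mean by more than 3 SD; inactive = the rest.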

Tested on: not listed separately
Assay: nonspecific flux increase, KCNQ1-free cells – parental CHO cells, counter-screen for KCNQ1 potentiator project (AID 493006;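 active = duplicate-averaged activation above buffer control mean plus 5 SD of those controls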)
Conditions: parental CHO-K1 cells, FluxOR thallium flux, at 10 µM; stronger effect = higher value
In short: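 Assay system: Untransfected host CHO-K1 cells with FluxOR thallium dye | Probe or stimulus: Potassium/thallium depolarization pulse | Schedule: Overnight 37 °C plating, 90 min RT dye, 20 min compound | Detection: Kinetic thallium-flux fluorescence | Read-out: Max-minus-min fluorescence over baseline, percent of buffer-to-R-L3 span | Benchmarks: Low control buffer, high control R-L3 activator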
In the case of `Cc1sc(-n2c(C)cc(/C=N/n3cnnc3)c2C)c(C#N)c1C`, the outcome is reported as “inactive”. In the case of `O=C(NC(=S)NCCC1=CCCCC1)c1ccco1`, the activation is reported as 324% (active). In the case of `O=S(=O)(c1cc(F)cc(F)c1)N1CCN(c2ncccn2)CC1`, the outcome is reported as “inactive”. In the case of `S=c1nc(-c2ccc(Br)cc2)[nH]c2ccccc12`, the activation is reported as 572% (active). In the case of `COc1ccc2c(-c3ccccc3)cc(=S)[nH]c2c1`, the activation is reported as 210% (active). In the case of `c1ccc2c(OCCCCN3CCOCC3)cccc2c1`, the outcome is reported as “inactive”. For `O=C(/C=C/c1ccccc1)C1C(=O)c2ccccc2C1=O`, the outcome was “inactive”. For `O=C(NC(=S)N(Cc1ccccc1)Cc1ccccc1)c1ccccc1F`, the activation was 225% (active). For `Cc1ccc(S(=O)(=O)N(C)c2nc3ccccc3[nH]c2=S)cc1`, the outcome was “inactive”. In the case of `O=C(Nc1ccc(C(=O)O)cc1)/C(=C\c1ccc2c(c1)OCO2)NC(=O)c1ccc(Br)cc1`, the outcome is reported as “inactive”. With `CCn1c(SC(C)C(=O)O)nc2sc3c(c2c1=O)CCC3` (stereo not given) the activation was 203% (active). In the case of `CN(CC(=O)Nc1ccc(F)c(F)c1F)C(=O)CC1OC(=O)c2ccccc21` (stereo not given), the outcome is reported as “inactive”. In the case of `O=C(COc1ccccc1)NC(=S)N1CCc2ccccc21`, the outcome is reported as “inactive”. With `COc1ccc(-c2cnc3c(c2)CCC3(C#N)C#N)cc1` the outcome was “inactive”. With `CCc1ccc2nc(NC(=O)c3cc(C)on3)sc2c1` the activation was 157% (active). With `Cc1cc(O)ccc1N=Cc1c(C(F)(F)F)[nH][nH]c1=O` the outcome was “inactive”. In the case of `C/C(=N/NC(=O)c1ccc(Br)o1)c1ccc(C)o1`, the outcome is reported as “inactive”. In the case of `COCCn1c(=S)[nH]c2sc3c(c2c1=O)CCCC3`, the activation is reported as 325% (active). In the case of `Cc1nc(-c2nc(-c3c(C(=O)NNC(=O)c4ccc(Cl)cc4)noc3C)cs2)cs1`, the activation is reported as 140% (active). For `CC1CCCC(NC(=S)NC(=O)c2ccccc2Br)C1C` (stereo not given), the outcome was “inactive”. For `CCC1CCCCN1S(=O)(=O)c1ccc(NC(=O)c2cccnc2)cc1` (stereo not given), the outcome was “inactive”. For `CC(C)(C)NC(=O)C(=O)NNC(=O)c1cccc(Br)c1`, the activation was 242% (active). With `COc1ccc(-c2nc3ccc(C(=O)NCC(OC)OC)cc3nc2-c2ccc(OC)c(OC)c2)cc1OC` the outcome was “inactive”. With `CCOC(=O)c1ccc(Oc2nc(NC(C)(C)C)nc(N(C)C)n2)cc1` the outcome was “inactive”. With `CC(/C=C1\SC(=S)N(c2ccc(C(=O)O)cc2)C1=O)=C\c1ccccc1` the outcome was “inactive”. For `CN(C)CCNC(=O)c1ccc2c(=O)n(Cc3ccc(Cl)cc3)c(=S)[nH]c2c1`, the outcome was “inactive”. In the case of `COc1ccccc1OCCc1nnc(N)s1`, the outcome is reported as “inactive”. In the case of `CN(CC(=O)NCCc1ccc(F)cc1)Cc1cccc(Cl)c1`, the outcome is reported as “inactive”. With `COc1ccc(NC(=O)C(=O)NNC(=O)c2cccs2)cc1` the activation was 177% (active). With `Cc1ccccc1CC(=O)NC1CCN(Cc2ccccc2)CC1` the outcome was “inactive”. In the case of `CCCCN(CCCC)C(=S)N/N=C/c1c(C)[nH]n(-c2ccccc2)c1=O`, the activation is reported as 198% (active). With `Cc1cc(/C=C2\SC(=Nc3ccc(F)cc3)NC2=O)c(C)n1-c1ccc(S(N)(=O)=O)cc1` the outcome was “inactive”. In the case of `O=C(c1ccc(S(=O)(=O)N2CCCC2)cc1)N1CCN(c2cccc(Cl)c2)CC1`, the outcome is reported as “inactive”. For `COc1ccccc1C(=O)NNC(=O)C(=O)Nc1ccc(C)cc1`, the activation was 534% (active). In the case of `COc1ccc(C(=O)NNC(=O)C(=O)Nc2ccc(C)cc2)cc1`, the activation is reported as 254% (active). With `O=C(N/N=C/c1ccccn1)c1cc(-c2ccc(Br)cc2)nc2ccccc12` the activation was 142% (active). With `COc1cccc(OCC(=O)NNC(=O)C(=O)Nc2ccc(OC)cc2OC)c1` the activation was 172% (active). In the case of `CCOC(=O)NC(=S)Nc1ccc(C(C)(C)C)cc1Br`, the activation is reported as 213% (active). In the case of `Cc1ccc(C(=O)OCC(=O)Nc2sc3c(c2C#N)CCCC3)cc1NC(=O)c1ccco1`, the outcome is reported as “inactive”. For `Cc1ccccc1C(=O)c1c[nH]c(C(=O)N2CCN(c3ccccc3F)CC2)c1`, the outcome was “inactive”.

Molecular target: Potassium voltage-gated channel subfamily KQT member 1 (Homo sapiens) (UniProt P51787)
Sequence (P51787 whole entry, looked up): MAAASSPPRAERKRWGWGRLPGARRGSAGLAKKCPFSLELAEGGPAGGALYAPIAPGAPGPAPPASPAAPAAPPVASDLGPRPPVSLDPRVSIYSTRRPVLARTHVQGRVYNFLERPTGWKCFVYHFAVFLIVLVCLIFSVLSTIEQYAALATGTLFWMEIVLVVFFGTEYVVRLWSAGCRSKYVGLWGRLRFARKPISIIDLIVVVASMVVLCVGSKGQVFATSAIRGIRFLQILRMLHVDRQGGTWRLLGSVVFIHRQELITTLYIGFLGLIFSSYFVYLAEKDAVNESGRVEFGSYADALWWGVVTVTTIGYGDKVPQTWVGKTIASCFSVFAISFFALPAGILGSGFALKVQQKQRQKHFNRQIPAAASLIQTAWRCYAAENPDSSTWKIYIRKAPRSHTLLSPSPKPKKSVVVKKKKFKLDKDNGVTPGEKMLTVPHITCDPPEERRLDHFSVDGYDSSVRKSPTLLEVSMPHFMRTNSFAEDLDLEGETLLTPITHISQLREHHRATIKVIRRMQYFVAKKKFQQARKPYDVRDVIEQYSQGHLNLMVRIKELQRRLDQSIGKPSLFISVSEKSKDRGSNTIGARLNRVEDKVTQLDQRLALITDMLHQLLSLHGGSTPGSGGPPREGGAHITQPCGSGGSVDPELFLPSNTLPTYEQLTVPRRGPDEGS
Assay: enhancement of KCNQ1 channel thallium flux – FluxOR thallium flux, CHO cells, duplicates, confirmation (AID 493007);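 as to outcome: cells depolarized by a potassium plus thallium sulfate stimulus after compound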
Conditions: KCNQ1 cell line, FluxOR thallium flux fluorescence, at 10 µM; stronger effect = higher value, % of reference activator effect, buffer zero
In short: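 Material: KCNQ1-expressing CHO cell line; Incubation: FluxOR dye loading 90 min, compound exposure 20 min, room temperature; Detection: FluxOR Tl+ flux fluorescence, 10 s baseline plus 110 s recording; Read-out: percent activation between buffer and R-L3 responses; Control set: buffer-only wells as 0% and R-L3 activator as 100%; Replication: duplicate wells per compound.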
For `Cc1sc(-n2c(C)cc(/C=N/n3cnnc3)c2C)c(C#N)c1C`, the potentiation was 17.5% (active). With `O=C(NC(=S)NCCC1=CCCCC1)c1ccco1` the potentiation was 97% (active). For `O=S(=O)(c1cc(F)cc(F)c1)N1CCN(c2ncccn2)CC1`, the outcome was “inactive”. In the case of `S=c1nc(-c2ccc(Br)cc2)[nH]c2ccccc12`, the potentiation is reported as 188% (active). With `COc1ccc2c(-c3ccccc3)cc(=S)[nH]c2c1` the potentiation was 50.5% (active). For `c1ccc2c(OCCCCN3CCOCC3)cccc2c1`, the outcome was “inactive”. For `O=C(/C=C/c1ccccc1)C1C(=O)c2ccccc2C1=O`, the potentiation was 25.5% (active). For `O=C(NC(=S)N(Cc1ccccc1)Cc1ccccc1)c1ccccc1F`, the potentiation was 208% (active). In the case of `Cc1ccc(S(=O)(=O)N(C)c2nc3ccccc3[nH]c2=S)cc1`, the potentiation is reported as 42.5% (active). In the case of `O=C(Nc1ccc(C(=O)O)cc1)/C(=C\c1ccc2c(c1)OCO2)NC(=O)c1ccc(Br)cc1`, the outcome is reported as “inactive”. With `CCn1c(SC(C)C(=O)O)nc2sc3c(c2c1=O)CCC3` (stereo not given) the potentiation was 42.5% (active). For `CN(CC(=O)Nc1ccc(F)c(F)c1F)C(=O)CC1OC(=O)c2ccccc21` (stereo not given), the outcome was “inactive”. With `O=C(COc1ccccc1)NC(=S)N1CCc2ccccc21` the potentiation was 20% (active). In the case of `COc1ccc(-c2cnc3c(c2)CCC3(C#N)C#N)cc1`, the outcome is reported as “inactive”. With `CCc1ccc2nc(NC(=O)c3cc(C)on3)sc2c1` the potentiation was 55% (active). With `Cc1cc(O)ccc1N=Cc1c(C(F)(F)F)[nH][nH]c1=O` the outcome was “inactive”. In the case of `C/C(=N/NC(=O)c1ccc(Br)o1)c1ccc(C)o1`, the outcome is reported as “inactive”. For `COCCn1c(=S)[nH]c2sc3c(c2c1=O)CCCC3`, the potentiation was 106% (active). For `Cc1nc(-c2nc(-c3c(C(=O)NNC(=O)c4ccc(Cl)cc4)noc3C)cs2)cs1`, the potentiation was 54.5% (active). For `CC1CCCC(NC(=S)NC(=O)c2ccccc2Br)C1C` (stereo not given), the potentiation was 29.5% (active). For `CCC1CCCCN1S(=O)(=O)c1ccc(NC(=O)c2cccnc2)cc1` (stereo not given), the outcome was “inactive”. In the case of `CC(C)(C)NC(=O)C(=O)NNC(=O)c1cccc(Br)c1`, the potentiation is reported as 34% (active). For `COc1ccc(-c2nc3ccc(C(=O)NCC(OC)OC)cc3nc2-c2ccc(OC)c(OC)c2)cc1OC`, the outcome was “inactive”. For `CCOC(=O)c1ccc(Oc2nc(NC(C)(C)C)nc(N(C)C)n2)cc1`, the outcome was “inactive”. In the case of `CC(/C=C1\SC(=S)N(c2ccc(C(=O)O)cc2)C1=O)=C\c1ccccc1`, the outcome is reported as “inactive”. With `CN(C)CCNC(=O)c1ccc2c(=O)n(Cc3ccc(Cl)cc3)c(=S)[nH]c2c1` the potentiation was 25% (active). With `COc1ccccc1OCCc1nnc(N)s1` the outcome was “inactive”. In the case of `CN(CC(=O)NCCc1ccc(F)cc1)Cc1cccc(Cl)c1`, the outcome is reported as “inactive”. In the case of `COc1ccc(NC(=O)C(=O)NNC(=O)c2cccs2)cc1`, the potentiation is reported as 24.5% (active). In the case of `Cc1ccccc1CC(=O)NC1CCN(Cc2ccccc2)CC1`, the outcome is reported as “inactive”. For `CCCCN(CCCC)C(=S)N/N=C/c1c(C)[nH]n(-c2ccccc2)c1=O`, the potentiation was 123% (active). For `Cc1cc(/C=C2\SC(=Nc3ccc(F)cc3)NC2=O)c(C)n1-c1ccc(S(N)(=O)=O)cc1`, the outcome was “inactive”. With `O=C(c1ccc(S(=O)(=O)N2CCCC2)cc1)N1CCN(c2cccc(Cl)c2)CC1` the outcome was “inactive”. With `COc1ccccc1C(=O)NNC(=O)C(=O)Nc1ccc(C)cc1` the potentiation was 182% (active). For `COc1ccc(C(=O)NNC(=O)C(=O)Nc2ccc(C)cc2)cc1`, the potentiation was 123% (active). For `O=C(N/N=C/c1ccccn1)c1cc(-c2ccc(Br)cc2)nc2ccccc12`, the potentiation was 51.5% (active). In the case of `COc1cccc(OCC(=O)NNC(=O)C(=O)Nc2ccc(OC)cc2OC)c1`, the potentiation is reported as 55.5% (active). With `CCOC(=O)NC(=S)Nc1ccc(C(C)(C)C)cc1Br` the potentiation was 123% (active). For `Cc1ccc(C(=O)OCC(=O)Nc2sc3c(c2C#N)CCCC3)cc1NC(=O)c1ccco1`, the outcome was “inactive”. In the case of `Cc1ccccc1C(=O)c1c[nH]c(C(=O)N2CCN(c3ccccc3F)CC2)c1`, the outcome is reported as “inactive”.
